Test results as given in ChEMBL document CHEMBL1128256, “Synthesis, biological evaluation, and structure analysis of a series of new 1,5-anhydrohexitol nucleosides” (J Med Chem, 1995).
≈ marks a conversion by molar mass, not a printed value.

Legend:
E6SM [1] = test: Tested for the minimum inhibitory concentration required to reduce herpes simplex virus type 2 (HSV-2) strain 196 induced cytopathogenicity by 50%; type: functional; details: Homo sapiens
Outline: (§1)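 Inhibition of virus-induced cytopathogenicity in human embryonic skin-muscle (E6SM) fibroblasts seeded in 96-well trays. Viruses were HSV-1 (KOS, F, McIntyre), TK- HSV-1 B2006, TK-/TK+ HSV-1 clinical isolate VMW-1837 and HSV-2 (G, 196, Lyons). […] MCC is the lowest concentration giving microscopically detectable alteration of normal cell morphology; highest concentration tested was 400 µg/mL.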

E6SM [2] = test: Tested for the minimum inhibitory concentration required to reduce herpes simplex virus type 2 (HSV-2) strain G induced cytopathogenicity by 50%; type: functional; details: Homo sapiens; outline: as §1
E6SM [3] = test: Tested for the minimum inhibitory concentration required to reduce herpes simplex virus type 2 (HSV-2) strain Lyons induced cytopathogenicity by 50%; type: functional; details: Homo sapiens; outline: as §1
E6SM [4] = test: Tested for the minimum inhibitory concentration required to reduce herpes simplex virus type 1 (HSV-1) strain F induced cytopathogenicity by 50%.; type: functional; details: Homo sapiens; outline: as §1
E6SM [5] = test: Tested for the minimum inhibitory concentration required to reduce herpes simplex virus type 1 (HSV-1) strain KOS induced cytopathogenicity by 50%; type: functional; details: Homo sapiens; outline: as §1
E6SM [6] = test: Tested for the minimum inhibitory concentration required to reduce herpes simplex virus type 1 (HSV-1) strain McIntyre induced cytopathogenicity by 50%; type: functional; details: Homo sapiens; outline: as §1
E6SM [7] = test: Tested for the minimum inhibitory concentration required to reduce herpes simplex virus type 1 (TK/ TK+HSV-1) strain VMW-1837 induced cytopathogenicity by 50%; type: functional; details: Homo sapiens; outline: as §1
E6SM [8] = test: Tested for the minimum cytotoxic concentration required to cause a microscopically detectable alteration of normal cell morphology in human embryonic skin muscle (E6SM) fibroblast cell cultures; type: functional
Outline: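 Cytotoxicity in human embryonic skin-muscle (E6SM) fibroblasts seeded in 96-well trays, scored microscopically as altered normal cell morphology. Tested up to 400 µg/mL.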

E6SM [9] = test: Tested for the minimum inhibitory concentration required to reduce thymidine kinase deficient herpes simplex virus type 1 (TK- HSV-1) strain B2006 induced cytopathogenicity by 50%; type: functional; details: Homo sapiens; outline: as §1
HEL [10] = test: Tested for the cytotoxic concentration, required to reduce cell growth by 50% in human embryonic lung (HEL) cells; type: functional
Outline: (§2)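 Virus plaque formation assay in human embryonic lung (HEL) cells seeded in 96-well trays. Targets were TK+ VZV (Oka, YS), TK- VZV (07/1, YS/R) and CMV (AD169, Davis). Value is the concentration that reduces plaque number by 50%. Cytotoxicity in HEL cells was taken as the concentration that reduces cell growth by 50%.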

HEL [11] = test: Tested for the inhibitory concentration required to reduce TK+ Varicella-Zoster virus (TK+VZV) strain YS plaque formation by 50%; type: functional, cell-based; details: Homo sapiens; outline: as §2
HEL [12] = test: Tested for the inhibitory concentration required to reduce TK+varicella-zoster virus (TK+ VZV) strain OKA plaque formation by 50%; type: functional, cell-based; details: Homo sapiens; outline: as §2
HEL [13] = test: Tested for the inhibitory concentration required to reduce cytomegalovirus (CMV) strain Davis plaque formation by 50%; type: functional, cell-based; details: Homo sapiens; outline: as §2
HEL [14] = test: Tested for the inhibitory concentration required to reduce thymidine kinase deficient Varicella-Zoster virus (TK-VZV) strain 07/1 plaque formation by 50%; type: functional, cell-based; details: Homo sapiens; outline: as §2
HEL [15] = test: Tested for the inhibitory concentration required to reduce thymidine kinase deficient Varicella-Zoster virus (TK-VZV) strain YS/R plaque formation by 50%; type: functional, cell-based; details: Homo sapiens; outline: as §2
HEL [16] = test: Tested for the inhibitory concentration required to reduce cytomegalovirus (CMV) strain AD-169 plaque formation by 50%; type: functional, cell-based; details: Homo sapiens; outline: as §2
E6SM [17] = test: (§3) Tested for the minimum inhibitory concentration required to reduce herpes simplex virus type 2 (HSV-2) strain 196 induced cytopathogenicity by 50%.; type: functional; details: Homo sapiens; outline: as §1
E6SM [18] = test: Tested for the minimum inhibitory concentration required to reduce herpes simplex virus type 2 (HSV-2) strain G induced cytopathogenicity by 50%.; type: functional; details: Homo sapiens; outline: as §1
E6SM [19] = test: Tested for the minimum inhibitory concentration required to reduce herpes simplex virus type 2 (HSV-2) strain Lyons induced cytopathogenicity by 50%.; type: functional; details: Homo sapiens; outline: as §1
E6SM [20] = test: Tested for the minimum inhibitory concentration required to reduce herpes simplex virus type 1 (HSV-1) strain KOS induced cytopathogenicity by 50%.; type: functional; details: Homo sapiens; outline: as §1
E6SM [21] = test: Tested for the minimum inhibitory concentration required to reduce herpes simplex virus type 1 (HSV-1) strain McIntyre induced cytopathogenicity by 50%.; type: functional; details: Homo sapiens; outline: as §1
E6SM [22] = test: Tested for the minimum inhibitory concentration required to reduce herpes simplex virus type 1 (TK- / TK + HSV-1) strain VMW-1837 induced cytopathogenicity by 50%.; type: functional; details: Homo sapiens; outline: as §1
E6SM [23] = test: Tested for the minimum cytotoxic concentration required to cause a microscopically detectable alteration of normal cell morphology in human embryonic skin muscle (E6SM) fibroblast cell cultures.; type: functional; outline: as §1
E6SM [24] = test: Tested for the minimum inhibitory concentration required to reduce thymidine kinase deficient herpes simplex virus type 1 (TK- HSV-1) strain B2006 induced cytopathogenicity by 50%.; type: functional; details: Homo sapiens; outline: as §1
HEL [25] = test: Tested for the cytotoxic concentration, required to reduce cell growth by 50% in human embryonic lung (HEL) cells.; type: functional; outline: as §2
HEL [26] = test: Tested for the inhibitory concentration required to reduce cytomegalovirus (CMV) strain AD-169 plaque formation by 50%.; type: functional, cell-based; details: Homo sapiens; outline: as §2
HEL [27] = test: Tested for the inhibitory concentration required to reduce cytomegalovirus (CMV) strain Davis plaque formation by 50%.; type: functional, cell-based; details: Homo sapiens; outline: as §2
HEL [28] = test: Tested for the inhibitory concentration required to reduce thymidine kinase deficient Varicella-Zoster virus (TK- VZV) strain 07/1 plaque formation by 50%.; type: functional, cell-based; details: Homo sapiens
HEL [29] = test: Tested for the inhibitory concentration required to reduce thymidine kinase deficient Varicella-Zoster virus (TK- VZV) strain YS/R plaque formation by 50%.; type: functional, cell-based; details: Homo sapiens
HEL [30] = test: Tested for the inhibitory concentration required to reduce thymidine kinase plus Varicella-Zoster virus (TK+ VZV) strain OKA plaque formation by 50%.; type: functional, cell-based; details: Homo sapiens; outline: as §2
HEL [31] = test: Tested for the inhibitory concentration required to reduce thymidine kinase plus Varicella-Zoster virus (TK+ VZV) strain YS plaque formation by 50%; type: functional, cell-based; details: Homo sapiens; outline: as §2
E6SM [32] = test: Tested for the minimum inhibitory concentration required to reduce vesicular stomatitis virus(VSV) induced cytopathogenicity by 50%; type: functional; details: Homo sapiens
E6SM [33] = test: Tested for the minimum inhibitory concentration required to reduce thymidine kinase deficient herpes simplex virus type 1 (TK-HSV-1) strain B2006 induced cytopathogenicity by 50%; type: functional; details: Homo sapiens; outline: as §1
HEL [34] = test: Tested for the inhibitory concentration required to reduce TK+ Varicella-Zoster virus (TK+VZV) strain OKA plaque formation by 50%; type: functional, cell-based; details: Homo sapiens; outline: as §2
E6SM [35] = test: Tested for the minimum inhibitory concentration required to reduce vaccinia virus(VV) induced cytopathogenicity by 50%; type: functional; details: Homo sapiens
E6SM [36] = test: Tested for the minimum inhibitory concentration required to reduce vaccinia virus(VV) induced cytopathogenicity by 50%.; type: functional; details: Homo sapiens
E6SM [37] = test: Tested for the minimum inhibitory concentration required to reduce herpes simplex virus type 1 (TK- / TK+ HSV-1) strain VMW-1837 induced cytopathogenicity by 50%.; type: functional; details: Homo sapiens; outline: as §1
HEL [38] = test: Tested for the inhibitory concentration required to reduce TK+ Varicella-Zoster virus (TK+ VZV) strain OKA plaque formation by 50%.; type: functional, cell-based; details: Homo sapiens
HEL [39] = test: Tested for the inhibitory concentration required to reduce TK+ Varicella-Zoster virus (TK+ VZV) strain YS plaque formation by 50%; type: functional, cell-based; details: Homo sapiens
Mus musculus = species on record: Mus musculus; test: Inhibition constant assumed to reflect the affinity for the transport site in mouse erythrocytes; type: functional
Outline: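 Thymidine influx competition in erythrocytes from male B6D2F1 mice, 10% hematocrit in buffered saline, room temperature. [methyl-3H]thymidine at 0.1, 0.2, 0.5 and 1 mM, alone or with inhibitor at 0.053–1.05 mM. Influx stopped after 3 s with NBMPR. Pellets extracted in 5% perchloric acid and counted by scintillation. Zero-time trapping subtracted. Duplicate samples. Ki from Dixon plot.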

E6SM [40] = test: as §3; type: functional; details: Homo sapiens; remark: listed apart in the source
HEL [41] = test: Tested for the 50% inhibitory concentration required to reduce TK+ Varicella-Zoster virus (TK+ VZV) strain YS plaque formation by 50%; type: functional, cell-based; details: Homo sapiens; outline: as §2

Compound	MIC (E6SM [2])	MIC (E6SM [4])	MIC (E6SM [5])	MIC (E6SM [7])	MCC (E6SM [8])	CC50 (HEL [10])	IC50 (HEL [11])	IC50 (HEL [13])	MIC (E6SM [18])	MIC (E6SM [19])	MIC (E6SM [20])	MIC (E6SM [21])	MCC (E6SM [23])	MIC (E6SM [24])	CC50 (HEL [25])	IC50 (HEL [26])	IC50 (HEL [27])	IC50 (HEL [28])	IC50 (HEL [29])	MIC (E6SM [32])	also measured
OCC1OCC(n2cnc3c(O)ncnc32)CC1O (stereo not drawn)	> 400 µg/mL	300 µg/mL (≈ 1130 µM)	> 400 µg/mL	300 µg/mL (≈ 1130 µM)	> 400 µg/mL	> 50 µg/mL	25 µg/mL (≈ 93.9 µM)	> 40 µg/mL													MIC (E6SM [1]): 300 µg/mL (≈ 1130 µM); MIC (E6SM [3]): 300 µg/mL (≈ 1130 µM); MIC (E6SM [6]): > 400 µg/mL; MIC (E6SM [9]): > 400 µg/mL; IC50 (HEL [12]): > 40 µg/mL; IC50 (HEL [14]): > 40 µg/mL; IC50 (HEL [15]): > 40 µg/mL; IC50 (HEL [16]): > 40 µg/mL
O=c1ccn(C2COC(CO)C(O)C2)c(=O)[nH]1 (stereo not drawn)		> 400 µg/mL							> 400 µg/mL	> 400 µg/mL	> 400 µg/mL	> 400 µg/mL	> 400 µg/mL	> 400 µg/mL	> 50 µg/mL	> 40 µg/mL	> 40 µg/mL	> 40 µg/mL	> 40 µg/mL		MIC (E6SM [17]): > 400 µg/mL; MIC (E6SM [22]): > 400 µg/mL; IC50 (HEL [30]): > 40 µg/mL; IC50 (HEL [31]): > 40 µg/mL
Nc1ncc2ncn(C3COC(CO)C(O)C3)c2n1 (stereo not drawn)	20 µg/mL (≈ 75.4 µM)		20 µg/mL (≈ 75.4 µM)	70 µg/mL (≈ 264 µM)	> 400 µg/mL	140 µg/mL (≈ 528 µM)	80 µg/mL (≈ 302 µM)	> 50 µg/mL												> 200 µg/mL	MIC (E6SM [33]): 150 µg/mL (≈ 565 µM); IC50 (HEL [34]): 60 µg/mL (≈ 226 µM); IC50 (HEL [14]): 90 µg/mL (≈ 339 µM); IC50 (HEL [15]): 100 µg/mL (≈ 377 µM); MIC (E6SM [35]): > 200 µg/mL; IC50 (HEL [16]): > 50 µg/mL
O=c1[nH]c(=O)n([C@H]2C[C@H](O)[C@@H](CO)O2)cc1/C=C/Br [BRIVUDINE]		0.004 µg/mL (≈ 0.012 µM)							> 200 µg/mL	70 µg/mL (≈ 210 µM)	0.004 µg/mL (≈ 0.012 µM)	0.2 µg/mL (≈ 0.6 µM)	> 400 µg/mL	40 µg/mL (≈ 120 µM)	> 50 µg/mL	> 100 µg/mL	> 100 µg/mL	8 µg/mL (≈ 24 µM)	30 µg/mL (≈ 90.1 µM)	> 200 µg/mL	MIC (E6SM [36]): 2 µg/mL (≈ 6 µM); MIC (E6SM [37]): 70 µg/mL (≈ 210 µM); IC50 (HEL [38]): 0.0007 µg/mL (≈ 0.0021 µM); IC50 (HEL [39]): 0.0015 µg/mL (≈ 0.0045 µM); Ki (Mus musculus): 23 µM; MIC (E6SM [40]): 300 µg/mL (≈ 901 µM)
O=c1[nH]c(=O)n([C@H]2C[C@H](O)[C@@H](CO)O2)cc1I [IDOXURIDINE]		0.2 µg/mL (≈ 0.565 µM)							0.2 µg/mL (≈ 0.565 µM)	0.2 µg/mL (≈ 0.565 µM)	0.2 µg/mL (≈ 0.565 µM)	1 µg/mL (≈ 2.82 µM)	> 400 µg/mL	40 µg/mL (≈ 113 µM)	> 50 µg/mL	20 µg/mL (≈ 56.5 µM)	> 50 µg/mL	4 µg/mL (≈ 11.3 µM)	4 µg/mL (≈ 11.3 µM)	> 400 µg/mL	MIC (E6SM [17]): 0.2 µg/mL (≈ 0.565 µM); MIC (E6SM [36]): 0.7 µg/mL (≈ 1.98 µM); MIC (E6SM [37]): 10 µg/mL (≈ 28.2 µM); IC50 (HEL [41]): 0.4 µg/mL (≈ 1.13 µM); IC50 (HEL [38]): 0.17 µg/mL (≈ 0.48 µM)
